Values joined by “and” are separate entries in the source; they are usually repeats but may differ in a detail not shown here. Equal entries are not always repeated.
Experiments:
Assay type in all cases: functional
Mus musculus [1] = species on record: Mus musculus; test: Antagonistic activity against tetrabenazine-induced ptosis in mice.
How it was run: (§1)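 Mice dosed intraperitoneally; the result is reported as the ED50 in μmol/kg with a range in parentheses. Test compounds are racemates of >95% isomeric purity by TLC.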

[2] = target: Norepinephrine transporter (Rattus norvegicus, UniProt Q9WTR4); test: Inhibition of noradrenaline uptake in rat synaptosomal fraction
Chain of Norepinephrine transporter (Q9WTR4 whole entry): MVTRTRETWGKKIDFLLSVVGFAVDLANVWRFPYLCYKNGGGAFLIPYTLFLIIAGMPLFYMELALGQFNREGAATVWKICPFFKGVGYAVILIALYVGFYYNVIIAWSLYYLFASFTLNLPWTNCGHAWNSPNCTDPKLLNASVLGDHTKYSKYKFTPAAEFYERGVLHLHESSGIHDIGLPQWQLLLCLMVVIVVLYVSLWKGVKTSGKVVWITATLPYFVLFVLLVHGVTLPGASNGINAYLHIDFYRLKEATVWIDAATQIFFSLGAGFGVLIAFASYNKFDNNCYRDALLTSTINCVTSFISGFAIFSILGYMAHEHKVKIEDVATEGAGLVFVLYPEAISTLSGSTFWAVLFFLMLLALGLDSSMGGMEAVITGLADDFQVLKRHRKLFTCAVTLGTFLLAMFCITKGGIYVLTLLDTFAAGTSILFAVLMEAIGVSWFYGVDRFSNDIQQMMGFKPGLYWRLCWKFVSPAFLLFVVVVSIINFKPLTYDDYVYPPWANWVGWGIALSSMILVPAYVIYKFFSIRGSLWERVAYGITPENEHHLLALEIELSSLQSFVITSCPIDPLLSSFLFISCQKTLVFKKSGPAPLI
How it was run: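 Synaptosomal uptake of DA, NE or 5-HT measured. The IC50 is in nM and is the mean of at least two determinations, each using five test concentrations in triplicate.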

Mus musculus [3] = species on record: Mus musculus; test: Antagonistic activity against 5-HTP induced potentiation in mice; how it was run: as §1
[4] = target: Sodium-dependent dopamine transporter (Rattus norvegicus, UniProt P23977); test: Inhibition of dopamine uptake in rat synaptosomal fraction
Chain of Sodium-dependent dopamine transporter (P23977 whole entry): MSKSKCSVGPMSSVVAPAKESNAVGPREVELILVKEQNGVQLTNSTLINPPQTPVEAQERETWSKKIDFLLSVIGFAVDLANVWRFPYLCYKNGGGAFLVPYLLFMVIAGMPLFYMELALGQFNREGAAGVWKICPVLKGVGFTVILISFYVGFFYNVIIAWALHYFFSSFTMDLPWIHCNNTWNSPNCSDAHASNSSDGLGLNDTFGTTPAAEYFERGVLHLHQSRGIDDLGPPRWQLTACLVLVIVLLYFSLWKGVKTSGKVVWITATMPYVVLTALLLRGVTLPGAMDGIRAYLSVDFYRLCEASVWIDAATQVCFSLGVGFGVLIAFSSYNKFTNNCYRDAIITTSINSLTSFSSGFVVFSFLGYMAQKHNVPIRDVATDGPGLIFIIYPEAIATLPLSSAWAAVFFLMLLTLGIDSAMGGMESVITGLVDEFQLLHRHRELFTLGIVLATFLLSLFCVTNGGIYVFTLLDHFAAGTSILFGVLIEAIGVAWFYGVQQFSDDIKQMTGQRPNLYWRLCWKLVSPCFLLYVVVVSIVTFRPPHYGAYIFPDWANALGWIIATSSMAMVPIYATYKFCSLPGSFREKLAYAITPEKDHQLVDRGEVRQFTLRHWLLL

SMILES	ED50 (Mus musculus [3])	further results
Clc1ccc(C2CC(NCCc3ccccc3)c3ccccc32)cc1Cl (stereo not drawn) [listing 1 of 2 here]	–	ED50 (Mus musculus [1]): >85 µmol/kg
Cl.Clc1ccc(C2CC(NCCc3ccccc3)c3ccccc32)cc1Cl (stereo not drawn)	–	ED50 (Mus musculus [1]): 33 µmol/kg
CN(C)C1CC(c2ccc(Cl)c(Cl)c2)c2ccccc21.Cl (stereo not drawn)	–	IC50 [2]: 2.4 nM
CN(C)C1CC(c2ccc(Cl)c(Cl)c2)c2ccccc21 (stereo not drawn)	5 µmol/kg and 10 µmol/kg	–
CN(C)C1CC(c2ccc(F)c(F)c2)c2ccccc21 (stereo not drawn)	73 µmol/kg and 42 µmol/kg	–
CN(C)C1CC(c2ccc(F)cc2)c2ccc(F)cc21 (stereo not drawn)	> 29 µmol/kg and 21 µmol/kg	–
CN1Cc2c(N)cccc2C(c2ccccc2)C1 (stereo not drawn)	> 56 µmol/kg	–
CNC1CC(c2ccc(Cl)cc2)c2ccccc21 (stereo not drawn)	34 µmol/kg and 22 µmol/kg	–
Clc1ccc(C2CC(NCCc3ccccc3)c3ccccc32)cc1Cl (stereo not drawn) [listing 2 of 2 here]	> 85 µmol/kg and 142 µmol/kg	–
CN1CCN(C2CC(c3ccc(Cl)c(Cl)c3)c3ccccc32)CC1 (single isomer, unassigned; (+)-101)	> 91 µmol/kg	–
CN1CCN(C2CC(c3ccc(Cl)c(Cl)c3)c3ccccc32)CC1 (single isomer, unassigned; (+)-102) [listing 1 of 2 here]	–	IC50 [4]: 1700 nM
CN1CCN(C2CC(c3ccc(Cl)c(Cl)c3)c3ccccc32)CC1 (single isomer, unassigned; (+)-102) [listing 2 of 2 here]	> 89 µmol/kg	–
CN1CCN(C2CC(c3ccc(Cl)c(Cl)c3)c3ccccc32)CC1 (single isomer, unassigned; (-))	> 92 µmol/kg	–
CN(C)C1CC(c2ccccc2)c2ccccc21 (stereo in doubt; 31)	> 35 µmol/kg	–
CNC1CC(c2ccc(F)cc2)c2ccccc21 (stereo in doubt; 32)	> 144 µmol/kg	–
CN(C)C1CC(c2ccc(F)cc2)c2ccccc21 (stereo in doubt; 33)	45 µmol/kg	–
CN(C)C1CC(c2ccc(Cl)cc2)c2ccccc21 (stereo in doubt; 35)	48 µmol/kg	–
CNC1CC(c2ccc(Br)cc2)c2ccccc21 (stereo in doubt; 36)	8.8 µmol/kg	–
CN(C)C1CC(c2ccc(Br)cc2)c2ccccc21 (stereo in doubt; 37)	8.4 µmol/kg	–
CNC1CC(c2cccc(Cl)c2)c2ccccc21 (stereo in doubt; 39)	92 µmol/kg	–
CN(C)C1CC(c2cccc(Cl)c2)c2ccccc21 (stereo in doubt; 40)	43 µmol/kg	–
CNC1CC(c2ccc(F)c(F)c2)c2ccccc21 (stereo in doubt; 41)	22 µmol/kg	–
CNC1CC(c2ccc(F)c(Cl)c2)c2ccccc21.Cl (stereo in doubt; 43)	–	ED50 (Mus musculus [1]): 12 µmol/kg

SMILES	ED50 (Mus musculus [3])	further results
CNC1CC(c2ccc(F)c(Cl)c2)c2ccccc21 (stereo in doubt; 43)	47 µmol/kg	–
CN(C)C1CC(c2ccc(F)c(Cl)c2)c2ccccc21.Cl (stereo in doubt; 44)	–	ED50 (Mus musculus [1]): 4.5 µmol/kg
CN(C)C1CC(c2ccc(F)c(Cl)c2)c2ccccc21 (stereo in doubt; 44)	37 µmol/kg	–
CNC1CC(c2ccc(Cl)cc2Cl)c2ccccc21 (stereo in doubt; 48)	67 µmol/kg	–
CN(C)C1CC(c2ccc(Cl)cc2Cl)c2ccccc21 (stereo in doubt; 49)	19 µmol/kg	–
CNC1CC(c2ccc(Cl)c(Cl)c2)c2ccc(F)cc21 (stereo in doubt; 50)	27 µmol/kg	–
CN(C)C1CC(c2ccc(Cl)c(Cl)c2)c2ccc(F)cc21 (stereo in doubt; 51)	20 µmol/kg	–
CNC1CC(c2ccc(Cl)c(Cl)c2)c2ccc(O)cc21 (stereo in doubt; 54)	> 128 µmol/kg	–
CN(C)C1CC(c2ccc(F)cc2)c2ccc(C(F)(F)F)cc21 (stereo in doubt; 57)	123 µmol/kg	–
CN(C)C1CC(c2ccccc2)c2ccccc21 (stereo in doubt; 59)	> 36 µmol/kg	–
CNC1CC(c2ccc(F)cc2)c2ccccc21 (stereo in doubt; 60)	72 µmol/kg	–
CN(C)C1CC(c2ccc(F)cc2)c2ccccc21 (stereo in doubt; 61)	25 µmol/kg	–
CN(C)C1CC(c2ccc(Cl)cc2)c2ccccc21 (stereo in doubt; 63)	14 µmol/kg	–
CNC1CC(c2ccc(Br)cc2)c2ccccc21 (stereo in doubt; 64)	6.6 µmol/kg	–
CN(C)C1CC(c2ccc(Br)cc2)c2ccccc21 (stereo in doubt; 65)	12 µmol/kg	–
CNC1CC(c2cccc(Cl)c2)c2ccccc21 (stereo in doubt; 66)	124 µmol/kg	–
CN(C)C1CC(c2cccc(Cl)c2)c2ccccc21 (stereo in doubt; 67)	78 µmol/kg	–
CNC1CC(c2ccc(F)c(F)c2)c2ccccc21 (stereo in doubt; 68)	63 µmol/kg	–
CNC1CC(c2ccc(F)c(Cl)c2)c2ccccc21.Cl (stereo in doubt; 70)	–	ED50 (Mus musculus [1]): 32 µmol/kg
CNC1CC(c2ccc(F)c(Cl)c2)c2ccccc21 (stereo in doubt; 70)	30 µmol/kg	–
CN(C)C1CC(c2ccc(F)c(Cl)c2)c2ccccc21.Cl (stereo in doubt; 71)	–	ED50 (Mus musculus [1]): 13 µmol/kg
CN(C)C1CC(c2ccc(F)c(Cl)c2)c2ccccc21 (stereo in doubt; 71)	51 µmol/kg	–
CNC1CC(c2ccc(Cl)cc2Cl)c2ccccc21 (stereo in doubt; 74)	71 µmol/kg	–

SMILES	ED50 (Mus musculus [3])	further results
CN(C)C1CC(c2ccc(Cl)cc2Cl)c2ccccc21 (stereo in doubt; 75)	19 µmol/kg	–
CNC1CC(c2ccc(Cl)c(Cl)c2)c2ccc(F)cc21 (stereo in doubt; 76)	15 µmol/kg	–
CN(C)C1CC(c2ccc(Cl)c(Cl)c2)c2ccc(F)cc21 (stereo in doubt; 77)	29 µmol/kg	–
CN(C)C1CC(c2ccc(F)cc2)c2ccc(C(F)(F)F)cc21 (stereo in doubt; 82)	101 µmol/kg	–
CCNC1CC(c2ccc(Cl)c(Cl)c2)c2ccccc21 (stereo in doubt; 83)	26 µmol/kg	–
CCNC1CC(c2ccc(Cl)c(Cl)c2)c2ccccc21 (stereo in doubt; 84)	26 µmol/kg	–
CCN(CC)C1CC(c2ccc(Cl)c(Cl)c2)c2ccccc21 (stereo in doubt; 85)	19 µmol/kg	–
CCN(CC)C1CC(c2ccc(Cl)c(Cl)c2)c2ccccc21 (stereo in doubt; 86)	204 µmol/kg	–
CCCNC1CC(c2ccc(Cl)c(Cl)c2)c2ccccc21 (stereo in doubt; 87)	87 µmol/kg	–
CCCNC1CC(c2ccc(Cl)c(Cl)c2)c2ccccc21 (stereo in doubt; 88) [listing 1 of 2 here]	–	ED50 (Mus musculus [1]; Mus musculus, read-out: ED50): > 112 µmol/kg
CCCNC1CC(c2ccc(Cl)c(Cl)c2)c2ccccc21 (stereo in doubt; 88) [listing 2 of 2 here]	> 112 µmol/kg	–
CCCN(CCC)C1CC(c2ccc(Cl)c(Cl)c2)c2ccccc21 (stereo in doubt; 89)	> 100 µmol/kg	–
CCCN(CCC)C1CC(c2ccc(Cl)c(Cl)c2)c2ccccc21 (stereo in doubt; 90)	> 100 µmol/kg	–
Clc1ccc(C2CC(NCc3ccccc3)c3ccccc32)cc1Cl (stereo in doubt; 93)	47 µmol/kg	–
Clc1ccc(C2CC(NCc3ccccc3)c3ccccc32)cc1Cl (stereo in doubt; 94)	207 µmol/kg	–
Clc1ccc(C2CC(N3CCCC3)c3ccccc32)cc1Cl (stereo in doubt; 97)	> 108 µmol/kg	–
Clc1ccc(C2CC(N3CCCC3)c3ccccc32)cc1Cl (stereo in doubt; 98)	161 µmol/kg	–
Clc1ccc(C2CC(N3CCCCC3)c3ccccc32)cc1Cl (stereo in doubt; 99) [listing 1 of 2 here]	–	IC50 [4]: 720 nM
Clc1ccc(C2CC(N3CCCCC3)c3ccccc32)cc1Cl (stereo in doubt; 99) [listing 2 of 2 here]	> 209 µmol/kg	–
Clc1ccc(C2CC(N3CCCCC3)c3ccccc32)cc1Cl (stereo in doubt; 100)	> 209 µmol/kg	–
CN1CCN(C2CC(c3ccc(Cl)c(Cl)c3)c3ccccc32)CC1 (stereo in doubt; 102)	> 89 µmol/kg	–
CN1CCN(C2CC(c3ccc(Cl)c(Cl)c3)c3ccccc32)CC1 (stereo in doubt; (-)-102)	> 89 µmol/kg	–
